In PubChem BioAssay:
The source made the active and inactive calls.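 How the source made its calls, unless noted: active means viability at or below 30% in both replicate assays; inconclusive means viability at or below 30% in just one of the two assays; inactive means the rest.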

Legend:
[1] = reduced viability of SK-BR-3 breast cancer cells – cell-based, 24 h, human, pilot screen (AID 572;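 active means viability at or below 10% of carrier control in both of two separate runs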;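 further: compound exposure lasted between 18 and 24 h rather than exactly 24 h; 100% = carrier-treated control wells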); conditions: SK-BR-3 viability, CellTiter-Glo luminescence, at 10 µM, stronger effect = lower value
[2] = HUVEC growth inhibition – cell-based, human, primary screen (AID 575); conditions: HUVEC proliferation, CellTiter-Glo luminescence, 72 h; at 10 µM; stronger effect = lower value;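 further: 100% = median of untreated cell wells with 0.1% DMSO on each plate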
How it was run: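 material = primary HUVEC, no more than 12 passages | input = 1250 cells per well | controls = vehicle and MePR control wells | measured by = CTG luminescence | times = 72 h compound incubation | format = collagen-coated 384-well format | read-out = % viability vs DMSO wells | doses = single 10 µM dose, 0.1% DMSO, from 5x medium stock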

[3] = H69AR cell proliferation blockers – human, duplicate replicates, primary screen (AID 580;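 active means viability at or under a set limit in both replicates, limit being median viability minus 3 SD, cut at about 48% in these data, passing the limit was not always enough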;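 further: 100% = mean luminescence of untreated wells and 0% = no signal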); conditions: H69AR lung tumor cells viability, ATP luminescence, 72 h; at 10 µM; stronger effect = lower value
[4] = MRP1 drug-resistance reversers in H69AR cells – cell-based, doxorubicin co-treatment, pilot screen (AID 601;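 active means viability loss from added drug above about 55%, and viability with drug at most 40%, in both replicates, limit read from the data, passing the limit was not always enough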); conditions: CellTiter-Glo, 72 h, at 10 µM; for differential viability (reversal): stronger effect = higher value
[5] = yeast transport mutant growth inhibition pilot in 384-well plates, post-Golgi transport modulator project (AID 636; in the data active means inhibition above about 31%); conditions: absorbance 615 nm, about 18 h, stronger effect = higher value
[6] = growth suppression of yeast trafficking mutant, preliminary HTS, modulators of trafficking downstream of Golgi apparatus project, 1536-format plate, OD 615 nm (AID 637; in the data active means inhibition above about 30%); conditions: yeast transport mutant growth, absorbance 615 nm, 18 h; stronger effect = higher value
[7] = H69AR cells + 2 uM doxorubicin, measured here: viability with 2 uM doxorubicin, stronger effect = lower value
[8] = H69AR cells, compound alone cytotoxicity

| SMILES | viability [1] | viability [2] | viability [3] | differential viability (reversal) ([4]; H69AR cells + 2 uM doxorubicin) | viability [4, 7] [%] | viability [4, 8] [%] | inhibition [5] | inhibition [6] |
| --- | --- | --- | --- | --- | --- | --- | --- | --- |
| CC(=O)Nc1c(I)c(NC(C)=O)c(I)c(C(=O)O)c1I | 89% (inactive) | 98.4% (inactive) | 103% (inactive) | 1.03% (inactive) | 102 | 103 | -0.13% (inactive) | -3% (inactive) |
| Cc1nc(CCNS(=O)(=O)c2cccs2)cs1 | 86% (inactive) | 105% (inactive) | 97.5% (inactive) | 11.5% (inactive) | 86 | 97.5 | 7.92% (inactive) | -12.8% (inactive) |
| CCOC(=O)c1cnc(-n2nc(C)cc2C)nc1N1CC(C)OC(C)C1 (centres undefined) | 127% (inactive) | 105% (inactive) | 86.1% (inactive) | 9.65% (inactive) | 76.4 | 86.1 | -3.47% (inactive) | 0.73% (inactive) |
| CCN(CC)CCOC(=O)c1ccc(NC(=O)COc2cc(=O)n(CC)c3ccccc23)cc1 | 103% (inactive) | 98.3% (inactive) | 109% (inactive) | 26.6% (inactive) | 82.1 | 109 | -2.86% (inactive) | -10% (inactive) |
| O=C(NCc1ccccc1)C1CCCN(S(=O)(=O)c2cccnc2)C1 (centres undefined) | 92% (inactive) | 95.5% (inactive) | 99% (inactive) | 6.21% (inactive) | 92.8 | 99 | -4.66% (inactive) | -3.81% (inactive) |
| CC(C)OC(=O)c1cccc(C(=O)O)n1 | 110% (inactive) | 91% (inactive) | 96% (inactive) | 1.99% (inactive) | 94.1 | 96 | -1.69% (inactive) | -5.57% (inactive) |
| COCCNC(=O)C(c1ccc(C)o1)N(C(=O)c1snc(C(N)=O)c1N)c1ccc(C)cc1 (centres undefined) | 100% (inactive) | 87.5% (inactive) | 92.1% (inactive) | 9.05% (inactive) | 83.1 | 92.1 | -3.87% (inactive) | 3.64% (inactive) |
| OC(CCN1CCCCC1)(c1ccccc1)c1ccccc1 | 95% (inactive) | 92.7% (inactive) | 84.1% (inactive) | 0.38% (inactive) | 83.7 | 84.1 | -2.21% (inactive) | 0% (inactive) |
| COCCCn1nnnc1SCC(=O)Nc1nc(C)c(C)s1 | 109% (inactive) | 89.2% (inactive) | 88.1% (inactive) | 2.5% (inactive) | 85.6 | 88.1 | -2.88% (inactive) | 1.13% (inactive) |
| COCCn1nnnc1SCC(=O)N1CCCCC1 | 63% (inactive) | 102% (inactive) | 99.4% (inactive) | 1.98% (inactive) | 97.4 | 99.4 | -5.34% (inactive) | 4.18% (inactive) |
| NC(=O)C1CCN(c2nc(-c3ccccc3)nc3ccccc23)CC1 | 114% (inactive) | 77.2% (inactive) | 66.3% (inactive) | -2.88% (inactive) | 69.2 | 66.3 | -3.15% (inactive) | -4.03% (inactive) |
| N#Cc1c(N)oc(-c2cccs2)c1-c1cccs1 | 107% (inactive) | 107% (inactive) | 95% (inactive) | 1.77% (inactive) | 93.2 | 95 | -6.93% (inactive) | -3.82% (inactive) |
| COc1cc(C(=O)OC(C)CN2CCCC2)cc(OC)c1OC (centres undefined) | 99% (inactive) | 98.1% (inactive) | 108% (inactive) | 11.5% (inactive) | 97 | 108 | -3.65% (inactive) | 0.55% (inactive) |
